Results: ChEMBL document CHEMBL3526071, “Predicting phenolic acid absorption in Caco-2 cells: a theoretical permeability model and mechanistic study” (Drug Metab Dispos, 2012)
Where a SMILES comes first, the peptide text is derived from it.

What was measured:
[1] = Apparent permeability across human Caco2 cells with low TEER resistance at 500 uM after 1 hr by HPLC-DAD analysis; assay type: ADME, cell-based; conditions: Caco-2
Outline: (§1)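 Caco-2 (passages 30–50) seeded at 6 × 10^4 cells/cm2 on 0.4-μm polycarbonate Transwell inserts and grown 21 days. Monolayer resistance varied by 15-min preincubation in HBSS pH 7.4 with 18 μM or 3.6 mM CaCl2. 500 μM compound added apically in HBSS at the same CaCl2. 1 h, 37°C, no stirring. TEER measured before and after, corrected for cell-free insert. Receiver quantified by HPLC-DAD. n = 3.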

[2] = Apparent permeability from apical to basolateral side in human Caco2 cells at 500 uM at pH 7.4 after 1 hr by HPLC-DAD analysis; assay type: ADME, cell-based; conditions: Caco-2, pH 7.4
Outline: (§2)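 Differentiated Caco-2 monolayers after 21+ days on Transwells, equilibrated 15 min in HBSS with 1.8 mM CaCl2, pH 7.4. 500 μM compound (from DMSO stock) in the donor, apical or basal. Both sides pH 7.4. 1 h at 37°C, 5% CO2. Receiver measured by HPLC-DAD with recovery correction. Papp calculated from receiver amount over time versus initial donor amount. Mean ± S.D., n = 3.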

[3] = Efflux ratio of apparent permeability from basolateral to apical side over apical to basolateral side in human Caco2 cells at 500 uM after 1 hr by HPLC-DAD analysis; assay type: ADME, cell-based; conditions: Caco-2
[4] = 1-Octanol-water distribution coefficient, log D of the compound at pH 7.4 by shake flask method; assay type: physicochemical
[5] = Apparent permeability across human Caco2 cells with high TEER resistance at 500 uM after 1 hr by HPLC-DAD analysis; assay type: ADME, cell-based; conditions: Caco-2; outline: as §1
[6] = Apparent permeability from basolateral to apical side in human Caco2 cells at 500 uM at pH 7.4 after 1 hr by HPLC-DAD analysis; assay type: ADME, cell-based; conditions: Caco-2, pH 7.4; outline: as §2
[7] = 1-Octanol-water distribution coefficient, log D of the compound at pH 7.4; assay type: physicochemical
[8] = Oral bioavailability in human; assay type: ADME, organism-based; conditions: in vivo
[9] = 1-octanol/water, read-out: logD

Question: Which results are given for `O=C(/C=C/c1ccc(O)c(O)c1)O[C@@H]1C[C@](O)(C(=O)O)C[C@@H](OC(=O)/C=C/c2ccc(O)c(O)c2)[C@H]1O`?
Answer: Papp at 1 h, 500 µM [1]: 0.68 ×10⁻⁶ cm/s; Papp A→B at 1 h, 500 µM [2]: 0.14 ×10⁻⁶ cm/s; efflux ratio at 1 h, 500 µM [3]: 5.4; logD [4]: -1.04; Papp at 1 h, 500 µM [5]: 0.05 ×10⁻⁶ cm/s; Papp B→A at 1 h, 500 µM [6]: 0.72 ×10⁻⁶ cm/s

Question: Which logD [7, 9] does the source give for `CC(C)(C)S(=O)(=O)C[C@@H](Cc1ccccc1)C(=O)N[C@@H](Cc1cnc[nH]1)C(=O)N[C@@H](CC1CCCCC1)[C@@H](O)[C@@H](O)C1CC1` here?
Answer: 2.75

Question: Which Papp A→B at 1 h, 500 µM [2] does the source give for `COc1ccc(/C=C/C(=O)O)cc1OC` here?
Answer: 19.9 ×10⁻⁶ cm/s

Question: And the efflux ratio at 1 h, 500 µM [3]?
Answer: 1.1

Question: And the logD [4]?
Answer: -1.01

Question: And the Papp B→A at 1 h, 500 µM [6]?
Answer: 21.7 ×10⁻⁶ cm/s

Question: Which logD [7, 9] does the source give for `CSc1ccc2ncn(/C=C/C(=O)O)c(=O)c2c1` here?
Answer: -1.05

Question: What does the source list for `COc1cc(/C=C/C(=O)O[C@@H]2C[C@](O)(C(=O)O)C[C@@H](O)[C@H]2O)ccc1O`?
Answer: Papp at 1 h, 500 µM [1]: 1.7 ×10⁻⁶ cm/s; Papp A→B at 1 h, 500 µM [2]: 0.25 ×10⁻⁶ cm/s; efflux ratio at 1 h, 500 µM [3]: 1.1; logD [4]: -2.79; Papp at 1 h, 500 µM [5]: 0.31 ×10⁻⁶ cm/s; Papp B→A at 1 h, 500 µM [6]: 0.28 ×10⁻⁶ cm/s

Question: Which logD [4] does the source give for `C=CCc1ccccc1OCC(O)CNC(C)C` (centres undefined) [ALPRENOLOL] here?
Answer: 1.08

Question: Which bioavailability [8] does the source give for `Cc1c(N(C)C)c(=O)n(-c2ccccc2)n1C` [AMINOPYRINE] here?
Answer: 100%

Question: With `CC(=O)Oc1ccccc1C(=O)O` [ASPIRIN] as the compound, how does the bioavailability [8] read?
Answer: 100%

Question: With `O=C(O)/C=C/c1ccc(O)c(O)c1` [CAFFEIC ACID] as the compound, how does the Papp A→B at 1 h, 500 µM [2] read?
Answer: 1.4 ×10⁻⁶ cm/s

Question: What about the Papp B→A at 1 h, 500 µM [6] of the same compound?
Answer: 1.7 ×10⁻⁶ cm/s

Question: What does the source list for `O=C(/C=C/c1ccc(O)c(O)c1)O[C@@H]1C[C@](O)(C(=O)O)C[C@@H](O)[C@H]1O` [CHLOROGENIC ACID]?
Answer: Papp at 1 h, 500 µM [1]: 0.77 ×10⁻⁶ cm/s; Papp A→B at 1 h, 500 µM [2]: 0.38 ×10⁻⁶ cm/s; logD [4]: -3.05; Papp at 1 h, 500 µM [5]: 0.25 ×10⁻⁶ cm/s; Papp B→A at 1 h, 500 µM [6]: 0.33 ×10⁻⁶ cm/s

Question: For `CN/C(=N/CCSCc1nc[nH]c1C)NC#N` [CIMETIDINE], which logD [7, 9] is on record?
Answer: -0.4

Question: For `OC[C@H]1OC(O)[C@H](O)[C@@H](O)[C@@H]1O` (some centres undefined) [DEXTROSE], which logD [7, 9] is on record?
Answer: -2.83

Question: For `CNC[C@H](O)c1ccc(O)c(O)c1` [EPINEPHRINE], which logD [7, 9] is on record?
Answer: -2.59

Question: Which logD ([7]; octanol/water) does the source give for `CCOC(=O)C1=C(C)NC(C)=C(C(=O)OC)C1c1cccc(Cl)c1Cl` (centres undefined) [FELODIPINE] here?
Answer: 3.48

Question: With `COc1cc(/C=C/C(=O)O)ccc1O` [FERULATE] as the compound, how does the Papp at 1 h, 500 µM [1] read?
Answer: 11.2 ×10⁻⁶ cm/s

Question: What about the Papp A→B at 1 h, 500 µM [2] of the same compound?
Answer: 10 ×10⁻⁶ cm/s

Question: And the efflux ratio at 1 h, 500 µM [3]?
Answer: 1

Question: What about the logD [4] of the same compound?
Answer: -1.19

Question: And the Papp at 1 h, 500 µM [5]?
Answer: 10.8 ×10⁻⁶ cm/s

Question: What about the Papp B→A at 1 h, 500 µM [6] of the same compound?
Answer: 10.2 ×10⁻⁶ cm/s

Question: Which logD [7, 9] does the source give for `CC(C)n1c(/C=C/C(O)CC(O)CC(=O)O)c(-c2ccc(F)cc2)c2ccccc21` (centres undefined) [FLUVASTATIN] here?
Answer: 1.09

Question: For `NCC(=O)N1CCC[C@H]1C(=O)O` [GLYCYL PROLINE] (H-Gly-Pro-OH), which logD [7, 9] is on record?
Answer: -3.32

Question: Which logD [7, 9] does the source give for `COC1=CC(=O)C[C@@H](C)[C@]12Oc1c(Cl)c(OC)cc(OC)c1C2=O` [GRISEOFULVIN] here?
Answer: 2.47

Question: With `N=C(N)NCC1COc2ccccc2O1` (centres undefined) [GUANOXAN] as the compound, how does the logD [7, 9] read?
Answer: -0.83

Question: For `N[C@@H](Cc1ccc(O)c(O)c1)C(=O)O` [LEVODOPA], which logD ([7]; octanol/water) is on record?
Answer: -1.22

Question: What does the source list for `OC[C@@H](O)[C@@H](O)[C@H](O)[C@H](O)CO` [MANNITOL]?
Answer: bioavailability [8]: 16%; logD [7, 9]: -3.1

Question: Which logD [4] does the source give for `COCCc1ccc(OCC(O)CNC(C)C)cc1` (centres undefined) [METOPROLOL] here?
Answer: -0.24

Question: For `COCC(=O)O[C@]1(CCN(C)CCCc2nc3ccccc3[nH]2)CCc2cc(F)ccc2[C@@H]1C(C)C` [MIBEFRADIL], which logD ([7]; octanol/water) is on record?
Answer: 3.66

Question: For `Cc1ccnc2c1NC(=O)c1cccnc1N2C1CC1` [NEVIRAPINE], which bioavailability [8] is on record?
Answer: > 90%

Question: And the logD [7, 9]?
Answer: 1.81

Question: For `O=C1NC(=O)C(c2ccccc2)(c2ccccc2)N1` [PHENYTOIN], which logD [7, 9] is on record?
Answer: 2.5

Question: For `CN1C(C(=O)Nc2ccccn2)=C(O)c2ccccc2S1(=O)=O` [PIROXICAM], which logD [7, 9] is on record?
Answer: 0

Question: Which logD [7, 9] does the source give for `CC(=O)Nc1ccc(OCC(O)CNC(C)C)cc1` (centres undefined) [PRACTOLOL] here?
Answer: -1.4

Question: For `COC(=O)c1ccccc1-c1c2ccc(=N)cc-2oc2cc(N)ccc12` [RHODAMINE123], which logD [7, 9] is on record?
Answer: 0.53

Question: For `O=C(O)c1ccccc1O` [SALICYLIC ACID], which bioavailability [8] is on record?
Answer: 100%

Question: And the logD [7, 9]?
Answer: -1.44

Question: What about the logD [4] of the same compound?
Answer: -2.34

Question: With `CC(C)(C)NCC(O)COc1ccc(NC(=O)NC2CCCCC2)cc1` (centres undefined) [TALINOLOL] as the compound, how does the bioavailability [8] read?
Answer: 55%

Question: And the logD [7, 9]?
Answer: 1.1

Question: Which logD [7, 9] does the source give for `CC(=O)CC(c1ccccc1)c1c(O)c2ccccc2oc1=O` (centres undefined) [WARFARIN] here?
Answer: 0.9
